Assay results of several laboratories.
Lines come from different studies, so protocols differ.
Target: Serine/threonine-protein kinase 32C (STK32C, Homo sapiens, UniProt Q86UX6)

SMILES	observed	mode	technique	tested at	setting	endpoint	result
CC(C)S(=O)(=O)c1ccc2nccc(Nc3ccc4sc(C5CCCC5)nc4c3)c2c1	enzyme activity	inhibitor		1 µM		activity vs control	102%
COc1ccc2oc(-c3ccc4nc(N)oc4c3)c/c(=N\c3ccccc3NC(=O)CCN)c2c1	binding			1 µM		remaining binding	100%
Cc1ccc(NC(=O)c2ccnc(C(F)(F)F)c2)cc1-c1cc(OCCO)nc(N2CCOCC2)c1	binding			1 µM		remaining binding	100%
C=CC(=O)N1CCC[C@@H](n2nc(-c3ccc(Oc4ccccc4)cc3)c3c(N)ncnc32)C1	enzyme activity	inhibitor		1 µM		inhibition	14%
C[C@H]1CC[C@H](n2c3cnccc3c3cnc(Nc4ccc5c(n4)CCN(C(=O)CO)C5)nc32)CC1	cell-free assay			1 µM		remaining signal	100%
Cc1cc(O)c(-c2ccc([C@@H](C)CN(C)C)cc2)c2c1[nH]c(=O)c1sccc12	enzyme activity	inhibitor		0.1 µM	lysate	inhibition	-1.49%
C#Cc1cnc(Nc2ccnc(CO)c2)nc1Nc1ccccc1S(C)(=O)=NC#N (stereo not shown)	cell-free assay			1 µM		remaining signal	100%
CCCCC(=O)Nc1ccc(-c2ccc3ncn(CCC)c(=O)c3c2)cn1	binding		competition with immobilised ligand	0.5 µM		remaining binding	92%
N#Cc1ccc(NC(=O)Nc2ccccc2)cc1	cell-free assay		competition with immobilised ligand	25 µM		remaining binding	77%
CO[C@@H]1[C@H](N(C)C(=O)c2ccccc2)C[C@H]2O[C@]1(C)n1c3ccccc3c3c4c(c5c6ccccc6n2c5c31)C(=O)NC4	enzyme activity	inhibitor		1 µM		inhibition	0%
